Measured values reported in ChEMBL document CHEMBL4831540, “Discovery of Aficamten (CK-274), a Next-Generation Cardiac Myosin Inhibitor for the Treatment of Hypertrophic Cardiomyopathy” (J Med Chem, 2021).

Legend:
[1] = Clearance in Sprague-Dawley rat at 1 mg/kg, iv; assay type: ADME, organism-based; conditions: in vivo
Outline: (§1)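 Rat PK with iv and po administration at 1 mg/kg. Clearance and half-life came from the iv arm, and bioavailability from the iv/po comparison.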

[2] = Half life in cynomolgus monkey at 1 mg/kg, po; assay type: ADME, organism-based, Macaca fascicularis; conditions: in vivo
Outline: (§2)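 Multi-species PK study in male animals, n = 3 per group (dog IV arm n = 2). Iv and oral dosing with plasma concentration–time profiles yielding Cmax, tmax, AUC0–t, CL, Vss, t1/2 and F.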

[3] = Half life in Sprague-Dawley rat at 8 mg/kg, po; assay type: ADME, organism-based; conditions: in vivo; outline: as §2
[4] = target: Cytochrome P450 2C19 (Homo sapiens, UniProt P33261); test: Inhibition of CYP2C19 in human liver microsomes assessed as mephenytoin 4-hydroxylation reaction incubated for 30 mins in presence of NADP by LC-MS/MS analysis; assay type: ADME
[5] = AUC (0 to t) in Sprague-Dawley rat at 2 mg/kg, po; assay type: ADME, organism-based; set-up: dose 2 mg/kg; conditions: in vivo; outline: as §2
[6] = Cmax in Sprague-Dawley rat at 2 mg/kg, po; assay type: ADME, organism-based; set-up: route oral, dose 2 mg/kg; conditions: in vivo; outline: as §2
[7] = Oral bioavailability in mouse at 1 mg/kg; assay type: ADME, organism-based; conditions: in vivo
Outline: (§3)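 Single iv or oral doses in male animals, 3 per group except dog iv (2 animals). Plasma concentration–time profiles gave Cmax, tmax, AUC0–t, clearance, steady-state volume of distribution, half-life and bioavailability.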

[8] = Tmax in Sprague-Dawley rat at 3 mg/kg, po; assay type: ADME, organism-based; conditions: in vivo; outline: as §3
[9] = Plasma protein binding in rat plasma assessed as unbound concentration at 5 uM incubated for 6 hrs by HPLC analysis; assay type: ADME, cell-free
[10] = AUC (0 to t) in cynomolgus monkey at 1 mg/kg, iv; assay type: ADME, organism-based, Macaca fascicularis; set-up: dose 1 mg/kg; conditions: in vivo; outline: as §2
[11] = Half life in Beagle dog at 1 mg/kg, po; assay type: ADME, organism-based, Canis lupus familiaris; conditions: in vivo; outline: as §2
[12] = Bioavailability in Sprague-Dawley rat at 1 mg/kg, po or 1 mg/kg, iv; assay type: ADME, organism-based; conditions: in vivo; outline: as §1
[13] = Cmax in mouse at 1 mg/kg, po; assay type: ADME, organism-based; set-up: route oral, dose 1 mg/kg; conditions: in vivo; outline: as §2
[14] = target: T1, Cytochrome P450 3A4 (Homo sapiens, UniProt P08684); test: Inhibition of CYP3A4 in human liver microsomes incubated for 30 mins in presence of NADP by LC-MS/MS analysis
Target sequence in this assay (P08684 whole entry, looked up): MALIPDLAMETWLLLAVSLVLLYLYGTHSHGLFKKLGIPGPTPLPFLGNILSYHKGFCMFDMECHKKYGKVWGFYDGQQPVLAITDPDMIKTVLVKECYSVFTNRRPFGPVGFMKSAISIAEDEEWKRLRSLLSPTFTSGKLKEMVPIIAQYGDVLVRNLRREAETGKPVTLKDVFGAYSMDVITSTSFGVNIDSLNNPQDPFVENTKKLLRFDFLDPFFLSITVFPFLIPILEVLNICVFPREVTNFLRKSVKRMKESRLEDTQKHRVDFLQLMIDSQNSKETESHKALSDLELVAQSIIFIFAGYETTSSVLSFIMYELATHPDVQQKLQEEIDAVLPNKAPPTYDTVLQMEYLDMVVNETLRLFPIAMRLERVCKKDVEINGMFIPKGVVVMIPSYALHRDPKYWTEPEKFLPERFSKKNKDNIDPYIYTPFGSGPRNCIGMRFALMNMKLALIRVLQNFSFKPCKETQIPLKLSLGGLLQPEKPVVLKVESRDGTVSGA

[15] = Tmax in Sprague-Dawley rat at 2 mg/kg, po; assay type: ADME, organism-based; conditions: in vivo; outline: as §3
[16] = Half life in cynomolgus monkey at 1 mg/kg, iv; assay type: ADME, organism-based, Macaca fascicularis; conditions: in vivo; outline: as §2
[17] = Clearance in Beagle dog at 1 mg/kg, iv; assay type: ADME, organism-based, Canis lupus familiaris; conditions: in vivo; outline: as §2
[18] = Cmax in Beagle dog at 1 mg/kg, po; assay type: ADME, organism-based, Canis lupus familiaris; set-up: route oral, dose 1 mg/kg; conditions: in vivo; outline: as §2
[19] = Tmax in cynomolgus monkey at 1 mg/kg, po; assay type: ADME, organism-based, Macaca fascicularis; conditions: in vivo; outline: as §3
[20] = Half life in Sprague-Dawley rat at 1 mg/kg, iv; assay type: ADME, organism-based; conditions: in vivo; outline: as §1
[21] = target: T1, Cytochrome P450 3A4; test: Inhibition of CYP3A4 in human liver microsomes assessed as testosterone 6-beta-hydroxylation reaction incubated for 30 mins in presence of NADP by LC-MS/MS analysis; assay type: ADME
Target sequence in this assay (P08684 whole entry): as the sequence (P08684 whole entry, looked up) above

[22] = AUC (0 to t) in mouse at 1 mg/kg, po; assay type: ADME, organism-based; set-up: dose 1 mg/kg; conditions: in vivo; outline: as §2
[23] = Metabolic stability in rat liver microsomes assessed as intrinsic clearance measured upto 90mins by HPLC/MS/MS analysis; assay type: ADME, Microsome; conditions: read-out: CLH
[24] = target: Cytochrome P450 2D6 (Homo sapiens, UniProt P10635); test: Inhibition of CYP2D6 in human liver microsomes assessed as bufuralol 1'-hydroxylation reaction incubated for 30 mins in presence of NADP by LC-MS/MS analysis; assay type: ADME
[25] = Cmax in Sprague-Dawley rat at 8 mg/kg, po; assay type: ADME, organism-based; set-up: route oral, dose 8 mg/kg; conditions: in vivo; outline: as §2
[26] = Plasma protein binding in human assessed as unbound fraction; assay type: ADME, cell-free
[27] = Tmax in Beagle dog at 1 mg/kg, po; assay type: ADME, organism-based, Canis lupus familiaris; conditions: in vivo; outline: as §3
[28] = Clearance in Sprague-Dawley rat at 1 mg/kg; assay type: ADME, organism-based; conditions: in vivo; outline: as §1
[29] = Inhibition of full-length myosin ATPase activity in bovine cardiac myofibrils; assay type: subcellular, Bos taurus, Heart
Outline: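 Bovine cardiac myofibril ATPase assay run at a calcium level giving 75% of maximal activity.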

[30] = test system: Rattus norvegicus; test: Anti-hypertrophic cardiomyopathy in Sprague-Dawley rat assessed as reduction in fractional shortening at 4 mg/kg, po measured upto 24 hrs by echocardiography relative to control; assay type: functional; set-up: scale not given: the % may be the effect or the level left; conditions: time hrs <=24
Outline: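 Normal Sprague–Dawley rats were given single oral doses of 0.5–4 mg/kg. Left ventricular dimensions and fractional shortening were measured by echocardiography at selected time points over 24 h, relative to vehicle treatment.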

[31] = target: T2, Cytochrome P450 1A2 (Homo sapiens, UniProt P05177); test: Inhibition of CYP1A2 in human liver microsomes assessed as phenacetin O-deethylation reaction incubated for 30 mins in presence of NADP by LC-MS/MS analysis; assay type: ADME
T2 sequence (P05177 whole entry): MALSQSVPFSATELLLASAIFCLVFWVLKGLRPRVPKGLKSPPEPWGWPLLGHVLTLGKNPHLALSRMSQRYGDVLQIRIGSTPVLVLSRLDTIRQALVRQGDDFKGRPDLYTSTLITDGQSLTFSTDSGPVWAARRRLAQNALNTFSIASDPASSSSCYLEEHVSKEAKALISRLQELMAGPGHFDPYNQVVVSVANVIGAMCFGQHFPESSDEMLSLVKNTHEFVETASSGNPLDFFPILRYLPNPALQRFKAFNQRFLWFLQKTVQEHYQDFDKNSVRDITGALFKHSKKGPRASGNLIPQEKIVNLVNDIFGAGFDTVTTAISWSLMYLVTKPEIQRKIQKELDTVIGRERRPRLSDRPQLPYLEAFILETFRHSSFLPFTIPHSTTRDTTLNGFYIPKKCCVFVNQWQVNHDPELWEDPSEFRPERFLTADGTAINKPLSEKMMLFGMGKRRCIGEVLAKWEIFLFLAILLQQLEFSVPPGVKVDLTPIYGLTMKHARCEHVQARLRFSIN

[32] = Oral bioavailability in Beagle dog at 1 mg/kg; assay type: ADME, organism-based, Canis lupus familiaris; conditions: in vivo; outline: as §2
[33] = Oral bioavailability in cynomolgus monkey at 1 mg/kg; assay type: ADME, organism-based, Macaca fascicularis; conditions: in vivo; outline: as §3
[34] = Cmax in Sprague-Dawley rat at 3 mg/kg, po; assay type: ADME, organism-based; set-up: route oral, dose 3 mg/kg; conditions: in vivo
[35] = AUC (0 to t) in Sprague-Dawley rat at 8 mg/kg, po; assay type: ADME, organism-based; set-up: dose 8 mg/kg; conditions: in vivo; outline: as §2
[36] = Clearance in cynomolgus monkey at 1 mg/kg, iv; assay type: ADME, organism-based, Macaca fascicularis; conditions: in vivo; outline: as §2
[37] = target: T1, Cytochrome P450 3A4; test: Inhibition of CYP3A4 in human liver microsomes assessed as midazolam 1'-hyrozylation reaction incubated for 30 mins in presence of NADP by LC-MS/MS analysis; assay type: ADME
Target sequence in this assay (P08684 whole entry): as the sequence (P08684 whole entry, looked up) above

[38] = Tmax in mouse at 1 mg/kg, po; assay type: ADME, organism-based; conditions: in vivo; outline: as §3
[39] = Half life in human; assay type: ADME
[40] = Volume of distribution at steady state in Sprague-Dawley rat at 1 mg/kg, iv; assay type: ADME, organism-based; conditions: in vivo, read-out: Vdss; outline: as §3
[41] = Half life in Sprague-Dawley rat at 3 mg/kg, po; assay type: ADME, organism-based; conditions: in vivo
[42] = Volume of distribution at steady state in mouse at 0.5 mg/kg, iv; assay type: ADME, organism-based; conditions: in vivo, read-out: Vdss; outline: as §3
[43] = Half life in Sprague-Dawley rat at 2 mg/kg, po; assay type: ADME, organism-based; conditions: in vivo; outline: as §2
[44] = Half life in Sprague-Dawley rat at 1 mg/kg; assay type: ADME, organism-based; conditions: in vivo; outline: as §1

Sequence of Cytochrome P450 2C19 (P33261 whole entry): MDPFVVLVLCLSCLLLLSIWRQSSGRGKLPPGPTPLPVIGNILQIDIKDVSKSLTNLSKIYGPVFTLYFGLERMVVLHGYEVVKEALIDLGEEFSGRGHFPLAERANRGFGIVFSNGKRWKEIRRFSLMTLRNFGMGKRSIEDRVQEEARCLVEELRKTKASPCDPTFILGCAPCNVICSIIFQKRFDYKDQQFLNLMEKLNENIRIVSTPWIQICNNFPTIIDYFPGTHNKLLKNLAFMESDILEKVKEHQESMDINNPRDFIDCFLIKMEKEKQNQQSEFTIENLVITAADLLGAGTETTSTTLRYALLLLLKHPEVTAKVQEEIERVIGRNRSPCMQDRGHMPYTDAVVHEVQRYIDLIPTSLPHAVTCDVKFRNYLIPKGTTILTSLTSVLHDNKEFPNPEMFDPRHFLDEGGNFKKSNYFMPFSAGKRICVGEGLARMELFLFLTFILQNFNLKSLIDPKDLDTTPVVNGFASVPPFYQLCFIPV
Sequence of Cytochrome P450 2D6 (P10635 whole entry): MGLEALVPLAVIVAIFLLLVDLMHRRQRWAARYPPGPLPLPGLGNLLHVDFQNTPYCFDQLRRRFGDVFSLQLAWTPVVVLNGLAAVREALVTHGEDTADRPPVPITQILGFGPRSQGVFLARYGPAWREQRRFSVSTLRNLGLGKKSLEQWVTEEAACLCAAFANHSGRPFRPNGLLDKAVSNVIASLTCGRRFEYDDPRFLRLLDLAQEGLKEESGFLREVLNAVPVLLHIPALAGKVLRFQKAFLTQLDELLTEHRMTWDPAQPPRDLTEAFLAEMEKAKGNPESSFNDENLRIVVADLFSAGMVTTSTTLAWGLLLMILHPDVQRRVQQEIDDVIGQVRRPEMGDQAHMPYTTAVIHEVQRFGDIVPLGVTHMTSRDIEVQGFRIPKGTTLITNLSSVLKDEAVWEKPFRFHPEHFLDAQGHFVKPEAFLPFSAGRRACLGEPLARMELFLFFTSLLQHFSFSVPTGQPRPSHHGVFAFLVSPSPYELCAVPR

- clearance [1]: 2.1 mL/min/kg
- half-life [2]: 12.1 h
- half-life [3]: 3.3 h
- IC50 [4]: > 100 µM
- AUC(0-t) [5]: 9450 ng·h/mL
- Cmax [6]: 1650 ng/mL
- bioavailability [7]: 98%
- Tmax [8]: 0.42 h
- fraction unbound at 6 h, 5 µM [9]: 0.018
- AUC(0-t) [10]: 1340 ng·h/mL
- half-life [11]: 28.7 h
- bioavailability [12]: 55%
- Cmax [13]: 268 ng/mL
- IC50 [14]: > 100 µM
- Tmax [15]: 0.92 h
- half-life [16]: 8.1 h
- clearance [17]: 3.3 mL/min/kg
- Cmax [18]: 245 ng/mL
- Tmax [19]: 1.17 h
- half-life [20]: 3 h
- IC50 [21]: > 100 µM
- AUC(0-t) [22]: 1830 ng·h/mL
- CLint scaled [23]: < 21 mL/min/kg
- IC50 [24]: > 100 µM
- Cmax [25]: 8440 ng/mL
- fraction unbound [26]: 0.095
- Tmax [27]: 0.33 h
- clearance [28]: 2.1 mL/min/kg
- IC50 [29]: 1.4 µM
- IC50 [31]: > 100 µM
- bioavailability [32]: 45%
- bioavailability [33]: 41%
- Cmax [34]: 3170 ng/mL
- AUC(0-t) [35]: 53700 ng·h/mL
- clearance [36]: 11.2 mL/min/kg
- IC50 [37]: > 100 µM
- Tmax [38]: 0.25 h
- half-life [39]: 67.2 h
- Vd [40]: 0.53 L/kg
- half-life [41]: 3.5 h
- Vd [42]: 3.14 L/kg
- half-life [43]: 2.6 h
- half-life [44]: 3 h
SMILES: CCc1nc(-c2ccc3c(c2)CC[C@H]3NC(=O)c2cnn(C)c2)no1 [AFICAMTEN]
- Activity [30]: 70%
